Results taken from ChEMBL document CHEMBL1121573, “2-(Aminomethyl)phenols, a new class of saluretic agents. 1. Effects of nuclear substitution” (J Med Chem, 1980).

Assays:
[1] = system: Rattus norvegicus; assay: Evaluated for salidiuretic activity measured as sodium ion excretion in Rat, administered orally at a dose of 50 mg/kg; type: functional, Urine; parameters: unit not given beside the values; conditions: route oral
Method in brief: (§1)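 Female Charles-River rats (150–170 g), overnight on sugar diet with water ad libitum. Compound dissolved in DMF, diluted with water containing Tween 80 (final 4% DMF), given po in 5.0 mL; concurrent vehicle placebo. Three rats per metabolism cage; 0–5 h urine analysed for Na+, K+, Cl-. Values: mequiv × 100 per cage, geometric means of three cages per dose; scored 0–6 by Na+.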

[2] = Compound administered orally at a dose of 5 mg/kg was evaluated for salidiuretic activity measured as sodium ion excretion in Rat; type: organism-based; parameters: dose 5 mg/kg; conditions: Urine; method in brief: as §1
[3] = system: Canis familiaris; assay: Compound administered intravenously at a dose of 5 mg/kg was evaluated for salidiuretic activity measured as sodium ion excretion in Dog; Value ranges from 600-799; type: ADME, organism-based, Canis lupus familiaris, Urine; parameters: dose 5 mg/kg, route intravenous; unit not given beside the values; conditions: in vivo, iv
Method in brief: (§2)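 Conditioned female mongrel dogs, postabsorptive, water-loaded (500 mL po) 1 h before sodium pentobarbital anesthesia (30 mg/kg iv). Bladder catheter; creatinine 4 g sc; phosphate–mannitol buffer pH 7.4 infused (3.0 mL/min) throughout. […] Urine Na+ measured; response scored 0–6.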

[4] = system: Rattus norvegicus; assay: Compound administered orally at a dose of 81 mg/kg was evaluated for salidiuretic activity measured as sodium ion excretion in Rat; type: ADME, organism-based, Urine; parameters: dose 81 mg/kg, route oral; unit not given beside the values; conditions: in vivo, po; method in brief: as §1
[5] = Evaluated for salidiuretic activity measured as sodium ion excretion in Rat, administered orally at a dose of 16.5 mg/kg; type: organism-based; parameters: dose 16.5 mg/kg; conditions: Urine; method in brief: as §1
[6] = system: Canis familiaris; assay: Compound administered intravenously was evaluated for salidiuretic activity measured as sodium ion excretion in Dog; type: ADME, organism-based, Canis lupus familiaris, Urine; parameters: unit not given beside the values; conditions: in vivo, iv; method in brief: as §2
[7] = system: Canis familiaris; assay: Compound administered intravenously at a dose of 5 mg/kg was evaluated for salidiuretic activity measured as sodium ion excretion in Dog; Value ranges from 400-599; type: ADME, organism-based, Canis lupus familiaris, Urine; parameters: dose 5 mg/kg, route intravenous; conditions: in vivo, iv; method in brief: as §2
[8] = system: Canis familiaris; assay: Compound administered intravenously was evaluated for salidiuretic activity measured as sodium ion excretion in Dog; Value ranges from 600-799; type: ADME, organism-based, Canis lupus familiaris, Urine; conditions: in vivo, iv; method in brief: as §2
[9] = system: Rattus norvegicus; assay: Compound administered orally at a dose of 1 mg/kg was evaluated for salidiuretic activity measured as sodium ion excretion in Rat; conditions: in vivo, po
[10] = system: Canis familiaris; assay: Compound administered intravenously at a dose of 5 mg/kg was evaluated for salidiuretic activity measured as sodium ion excretion in Dog; Value ranges from 0-99; type: ADME, organism-based, Canis lupus familiaris, Urine; parameters: dose 5 mg/kg, route intravenous; conditions: in vivo, iv; method in brief: as §2
[11] = system: Canis familiaris; assay: Compound administered intravenously was evaluated for salidiuretic activity measured as sodium ion excretion in Dog; Value ranges from 100-249; type: ADME, organism-based, Canis lupus familiaris, Urine; conditions: in vivo, iv; method in brief: as §2
[12] = system: Canis familiaris; assay: Compound administered intravenously was evaluated for salidiuretic activity measured as sodium ion excretion in Dog; Value ranges from 400-599; type: ADME, organism-based, Canis lupus familiaris, Urine; conditions: in vivo, iv; method in brief: as §2

Diuretic activity [4] | SMILES | Diuretic activity [1] | Diuretic activity [2] | Diuretic activity [5] | other results
2.9 | Cc1c(Cl)cc(I)c(O)c1CN.Cl | 2.4 | 0.5 | 1.4 | Diuretic activity [3]: 600
 | Br.Cc1c(C)c(Cl)c(Cl)c(CN)c1O |  |  |  | Diuretic activity [6]: > 900
 | CC(C)Cc1cc(Cl)c(O)c(CN)c1.Cl | 2.4 | 0.5 | 1.4 | Diuretic activity [7]: 400
 | Cc1c(Cl)cc(Cl)c(O)c1CN.Cl |  |  |  | Diuretic activity [6]: > 900
2.4 | CCc1c(Cl)cc(CN)c(O)c1Cl.Cl | 1.8 | 0.4 | 0.6 | Diuretic activity [7]: 400
 | Cc1cc(C(C)(C)C)cc(CN)c1O.Cl |  |  |  | Diuretic activity [8]: 600
 | Br.Cc1c(C)c(CN)c(O)c(Cl)c1Cl | 3.6 | 2.6 | 3.3 | Diuretic activity [3]: 600; Diuretic activity [9]: 0.7
1.5 | CCSc1cc(C(C)(C)C)cc(CN)c1O.Cl | 1.2 | 0.3 | 0.5 | Diuretic activity [7]: 400
< 0.3 | Cc1cc(C)c(CN)c(O)c1.Cl | <0.2 |  |  | Diuretic activity [9]: 1; Diuretic activity [10]: 0
2.9 | C=CCc1cc(CN)c(O)c(OC)c1.Cl | 2.4 | 0.5 | 1.4 | Diuretic activity [3]: 600
 | Cc1c(Cl)c(C)c(CN)c(O)c1Br.Cl |  |  |  | Diuretic activity [6]: > 900
 | CC(C)c1cc(I)c(O)c(CN)c1.Cl | 3.6 | 2.6 | 3.3 | Diuretic activity [3]: 600; Diuretic activity [9]: 0.7
 | COc1c(Cl)c(OC)c(CN)c(O)c1Br.Cl | 3.6 | 2.6 | 3.3 | Diuretic activity [3]: 600; Diuretic activity [9]: 0.7
 | CCOC(=O)c1cc(Cl)c(O)c(CN)c1.Cl |  |  |  | Diuretic activity [11]: 100
2.9 | Cc1cc(Cl)c(O)c(CN)c1C.Cl | 2.4 | 0.5 | 1.4 | Diuretic activity [7]: 400
 | Cc1cc(Cl)c(O)c(CN)c1Cl.Cl |  |  |  | Diuretic activity [12]: 400
 | Cl.NCc1c(O)c(C(F)(F)F)cc(Cl)c1Cl | 3.3 | 1.4 | 2.7 | Diuretic activity [7]: 400
 | CC1(c2cc(I)c(O)c(CN)c2)CCCC1.Cl |  |  |  | Diuretic activity [12]: 400
2.9 | CCOc1c(Cl)c(O)c(CN)c(OCC)c1Cl.Cl | 2.4 | 0.5 | 1.4 | Diuretic activity [10]: 0
 | Cc1c(C)c(Cl)c(O)c(CN)c1C.Cl |  |  |  | Diuretic activity [8]: 600
 | CCCC(=O)c1cc(C)c(O)c(CN)c1.Cl |  |  |  | Diuretic activity [11]: 100
 | Cc1c(Cl)cc(C(C)C)c(O)c1CN.Cl |  |  |  | Diuretic activity [11]: 100
 | Cl.NCc1c(O)cc(Cl)c(Cl)c1Cl | 3.3 | 1.4 | 2.7 | Diuretic activity [7]: 400
1.5 | CCc1ccc(O)c(CN)c1.Cl | 1.2 | 0.3 | 0.5 | Diuretic activity [11]: 100
2.9 | CCC(C)(C)c1cc(Cl)c(O)c(CN)c1.Cl | 2.4 | 0.5 | 1.4 | Diuretic activity [3]: 600
 | Cl.NCc1cc(C2CCCCC2)cc(Cl)c1O |  |  |  | Diuretic activity [12]: 400
 | CSc1cc(C(C)(C)C)cc(CN)c1O.Cl | 3.6 | 2.6 | 3.3 | Diuretic activity [3]: 600; Diuretic activity [9]: 0.7
1.5 | CC(C)(C)c1ccc(O)c(CN)c1.Cl | 1.2 | 0.3 | 0.5 | Diuretic activity [10]: 0
